We go through three molecules from ChEMBL document CHEMBL3352487, “Synthesis, antibacterial activity, and biological evaluation of formyl hydroxyamino derivatives as novel potent peptide deformylase inhibitors against drug-resistant bacteria” (Eur J Med Chem, 2014).

In brackets after ≈: the same amount, converted by molar mass. Bounds are passed on as bounds.

A short description of data set [1]: Cmax in Sprague-Dawley rat at 25 mg/kg, po. Type of data set: ADME, organism-based. Also noted: dose 25 mg/kg, route oral. Conditions: in vivo.
Data set [2] is described as follows: Half life in Sprague-Dawley rat at 25 mg/kg, po. Set-up: dose 25 mg/kg, route oral. Type of data set: ADME, organism-based. The following applies: in vivo.
Data set [3] concerns Staphylococcus epidermidis. Description: Antimicrobial activity against Staphylococcus epidermidis after 24 hrs by broth microdilution method. Type of data set: functional. The gist of the method:
(§1)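 Broth microdilution following NCCLS M7-A4; ATCC strains and clinical isolates from a provincial hospital.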
A general note: Dilution methods test growth across graded concentrations, often in twofold steps.

Data set [4] has as its system Streptococcus pyogenes. Description: Antimicrobial activity against Streptococcus pyogenes 1308007P after 24 hrs by broth microdilution method. Type of data set: functional. The procedure, abridged:
as §1

Data set [5] is described as follows: AUC (0 to infinity) in Sprague-Dawley rat at 25 mg/kg, po. It counts as ADME, organism-based. Also noted: dose 25 mg/kg, route oral, time infinity. Conditions: plasma.
Data set [6] concerns Escherichia coli. Description: Antimicrobial activity against Escherichia coli isolate 3 after 24 hrs by broth microdilution method. The following applies: isolate 3, 24 h. Type of data set: functional. The procedure, abridged:
as §1

A short description of data set [7]: Half life in Sprague-Dawley rat at 5 mg/kg, iv. Set-up: dose 5 mg/kg, route intravenous. Conditions: in vivo. Type of data set: ADME, organism-based.
Data set [8] has as its system Escherichia coli. Description: Antimicrobial activity against Escherichia coli isolate 1 after 24 hrs by broth microdilution method. Type of data set: functional. Conditions: isolate 1, 24 h. The procedure, abridged: as §1
Data set [9] is described as follows: Oral bioavailability in Sprague-Dawley rat at 25 mg/kg. Type of data set: ADME, organism-based. The following applies: in vivo.
The subject of data set [10] is Haemophilus influenzae. Nature of the data set: Antimicrobial activity against Haemophilus influenzae H128 after 24 hrs by broth microdilution method. Conditions: H128, 24 h. Type of data set: functional. The gist of the method: as §1
In data set [11] the test system is Streptococcus pneumoniae. Nature of the data set: Antimicrobial activity against Streptococcus pneumoniae N1387 after 24 hrs by broth microdilution method. The following applies: N1387, 24 h. It counts as functional. The gist of the method:
as §1

Data set [12] in a line: AUC (0 to t) in Sprague-Dawley rat at 5 mg/kg, iv. It counts as ADME, organism-based. Also noted: dose 5 mg/kg, route intravenous. The following applies: plasma.
Data set [13] concerns Staphylococcus aureus. Description: Antimicrobial activity against Staphylococcus aureus WCUH29 after 24 hrs by broth microdilution method. It counts as functional. The following applies: WCUH29, 24 h. The gist of the method: as §1
Data set [14] relates to Haemophilus influenzae. Nature of the data set: Antimicrobial activity against AcrA-deficient Haemophilus influenzae H128 after 24 hrs by broth microdilution method. The following applies: H128, 24 h. It counts as functional. The gist of the method: as §1
Data set [15] has as its system Escherichia coli. Nature of the data set: Antimicrobial activity against Escherichia coli isolate 2 after 24 hrs by broth microdilution method. The following applies: isolate 2, 24 h. Type of data set: functional. The procedure, abridged: as §1
The nature of data set [16]: Mean residence time (0 to t) in Sprague-Dawley rat at 5 mg/kg, iv. The following applies: in vivo. Set-up: dose 5 mg/kg, route intravenous. It counts as ADME, organism-based.
For data set [17], the system named is Staphylococcus aureus. Nature of the data set: Antimicrobial activity against Staphylococcus aureus after 24 hrs by broth microdilution method. Type of data set: functional. The gist of the method: as §1
A short description of data set [18]: AUC (0 to infinity) in Sprague-Dawley rat at 5 mg/kg, iv. The following applies: plasma. Type of data set: ADME, organism-based. Set-up: time infinity, dose 5 mg/kg, route intravenous.
Data set [19] has as its system Haemophilus influenzae. Nature of the data set: Antimicrobial activity against Haemophilus influenzae Q1 after 24 hrs by broth microdilution method. It counts as functional. Conditions: Q1, 24 h. The gist of the method: as §1
Data set [20] deals with Staphylococcus aureus. Nature of the data set: Antimicrobial activity against methicillin-resistant Staphylococcus aureus after 24 hrs by broth microdilution method. It counts as functional. The procedure, abridged:
(§2)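 Broth microdilution following NCCLS M7-A4, using ATCC strains and clinical isolates from a provincial hospital.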

The test system of data set [21] is Moraxella catarrhalis. Nature of the data set: Antimicrobial activity against Moraxella catarrhalis 1502 after 24 hrs by broth microdilution method. Type of data set: functional. The following applies: Moraxella catarrhalis, 1502, 24 h. The gist of the method:
as §1

The nature of data set [22]: AUC (0 to t) in Sprague-Dawley rat at 25 mg/kg, po. It counts as ADME, organism-based. Set-up: dose 25 mg/kg, route oral. Conditions: plasma.
Data set [23] relates to Enterococcus faecalis. Description: Antimicrobial activity against Enterococcus faecalis Isolate 1 after 24 hrs by broth microdilution method. It counts as functional. Conditions: Isolate 1, 24 h. The gist of the method:
as §1

In data set [24] the test system is Staphylococcus aureus. Description: Antimicrobial activity against Staphylococcus aureus OXFORD after 24 hrs by broth microdilution method. Type of data set: functional. The procedure, abridged:
as §2

Data set [25] deals with Staphylococcus aureus. Description: Antimicrobial activity against methicillin-susceptible Staphylococcus aureus after 24 hrs by broth microdilution method. It counts as functional. The procedure, abridged: as §1
A short description of data set [26]: Mean residence time (0 to t) in Sprague-Dawley rat at 25 mg/kg, po. The following applies: in vivo. Set-up: dose 25 mg/kg, route oral. It counts as ADME, organism-based.
The test system of data set [27] is Streptococcus pneumoniae. Nature of the data set: Antimicrobial activity against Streptococcus pneumoniae 1629 after 24 hrs by broth microdilution method. It counts as functional. Conditions: Streptococcus pneumoniae, 1629, 24 h. The gist of the method: as §1
Data set [28] in a line: Tmax in Sprague-Dawley rat at 25 mg/kg, po. Set-up: dose 25 mg/kg, route oral. It counts as ADME, organism-based. Conditions: in vivo.
The test system of data set [29] is Enterococcus faecium. Description: Antimicrobial activity against Enterococcus faecium X7501 after 24 hrs by broth microdilution method. Type of data set: functional. The following applies: X7501, 24 h. The procedure, abridged: as §1
A short description of data set [30]: Volume of distribution at steady state in Sprague-Dawley rat at 5 mg/kg, iv. It counts as ADME, organism-based. Set-up: dose 5 mg/kg, route intravenous. Conditions: in vivo, read-out: Vdss.
In data set [31] the test system is Streptococcus pyogenes. Description: Antimicrobial activity against Streptococcus pyogenes 1307006P after 24 hrs by broth microdilution method. It counts as functional. The gist of the method: as §1
The subject of data set [32] is Streptococcus pneumoniae. Nature of the data set: Antimicrobial activity against Streptococcus pneumoniae ERY2 after 24 hrs by broth microdilution method. Type of data set: functional. Conditions: ERY2, 24 h. The gist of the method:
as §1

Data set [33] deals with T1, hERG (KCNH2) (Homo sapiens, UniProt Q12809). Description: Inhibition of human ERG at 10 uM.
Data set [34] is described as follows: Clearance in Sprague-Dawley rat at 5 mg/kg, iv. Type of data set: ADME, organism-based. Also noted: dose 5 mg/kg, route intravenous. The following applies: in vivo.
The target in data set [35] is T1, hERG (KCNH2). Nature of the data set: Inhibition of human ERG at 1 uM.
Data set [36] deals with Moraxella catarrhalis. Description: Antimicrobial activity against Moraxella catarrhalis after 24 hrs by broth microdilution method. Type of data set: functional. The procedure, abridged: as §1
For data set [37], the system named is Streptococcus pneumoniae. Nature of the data set: Antimicrobial activity against penicillin-resistant Streptococcus pneumoniae after 24 hrs by broth microdilution method. Type of data set: functional. The procedure, abridged:
as §2

Data set [38] concerns Enterococcus faecalis. Description: Antimicrobial activity against Enterococcus faecalis after 24 hrs by broth microdilution method. Type of data set: functional. The gist of the method: as §1
The subject of data set [39] is Staphylococcus epidermidis. Description: Antimicrobial activity against methicillin-susceptible Staphylococcus epidermidis after 24 hrs by broth microdilution method. It counts as functional. The procedure, abridged: as §1
Data set [40] has as its system Staphylococcus epidermidis. Nature of the data set: Antimicrobial activity against methicillin-resistant Staphylococcus epidermidis after 24 hrs by broth microdilution method. Type of data set: functional. The gist of the method:
as §2

T1 sequence (Q12809 whole entry): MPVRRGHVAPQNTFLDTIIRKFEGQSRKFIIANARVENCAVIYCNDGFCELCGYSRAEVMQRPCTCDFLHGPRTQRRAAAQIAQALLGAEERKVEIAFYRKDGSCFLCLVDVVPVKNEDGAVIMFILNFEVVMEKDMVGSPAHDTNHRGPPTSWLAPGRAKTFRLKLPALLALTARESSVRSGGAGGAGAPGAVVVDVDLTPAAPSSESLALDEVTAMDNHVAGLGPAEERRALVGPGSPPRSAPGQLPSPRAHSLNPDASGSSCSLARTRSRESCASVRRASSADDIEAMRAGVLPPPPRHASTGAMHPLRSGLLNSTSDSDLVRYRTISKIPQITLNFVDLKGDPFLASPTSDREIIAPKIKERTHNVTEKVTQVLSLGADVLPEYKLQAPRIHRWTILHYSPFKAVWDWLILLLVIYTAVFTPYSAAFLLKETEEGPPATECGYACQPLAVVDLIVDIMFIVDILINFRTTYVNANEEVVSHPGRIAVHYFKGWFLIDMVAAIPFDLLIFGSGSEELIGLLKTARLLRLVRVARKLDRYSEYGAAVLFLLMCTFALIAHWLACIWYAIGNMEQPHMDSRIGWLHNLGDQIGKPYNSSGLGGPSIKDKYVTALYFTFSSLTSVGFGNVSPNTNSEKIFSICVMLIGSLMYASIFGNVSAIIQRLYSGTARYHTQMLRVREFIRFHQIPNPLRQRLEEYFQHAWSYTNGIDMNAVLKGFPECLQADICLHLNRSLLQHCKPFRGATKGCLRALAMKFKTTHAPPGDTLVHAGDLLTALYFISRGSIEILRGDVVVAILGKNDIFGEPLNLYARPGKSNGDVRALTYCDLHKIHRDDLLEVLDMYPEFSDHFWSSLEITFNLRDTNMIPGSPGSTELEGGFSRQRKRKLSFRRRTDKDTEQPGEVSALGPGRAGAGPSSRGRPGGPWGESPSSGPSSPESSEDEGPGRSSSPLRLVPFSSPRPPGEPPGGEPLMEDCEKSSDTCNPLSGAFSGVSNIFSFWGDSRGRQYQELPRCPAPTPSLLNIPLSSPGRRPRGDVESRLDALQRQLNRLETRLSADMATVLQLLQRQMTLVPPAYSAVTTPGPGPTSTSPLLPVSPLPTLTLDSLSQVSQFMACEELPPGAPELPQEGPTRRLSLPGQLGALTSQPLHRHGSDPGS

For orientation: Cmax means the maximum level reached in the sampled fluid or tissue. One may read the half-life as the time in which the quantity being followed falls by half. High values mean slow loss, low ones fast loss. In general, AUC(0-inf) refers to the area under the concentration-time curve extrapolated to infinity. Higher therefore signals more exposure. One may read the bioavailability as the share of a dose that reaches the circulation, judged against a reference dose that is usually intravenous. The term AUC(0-t) denotes the area under the concentration-time curve up to a stated or last time point. Lower therefore signals low exposure. What is called MRT last is a mean duration of stay, worked out from the concentration-time curve. Usually Tmax stands for the time from dosing to the highest level. In general, inhibition refers to the share of the control response that was lost under treatment. The low end stands for little suppression, the high end for strong suppression. As a reminder, the clearance is the rate of elimination divided by the concentration. Lower therefore signals inefficient removal. Regarding `Cc1cnc(NC(=O)[C@@H]2C=CCN2C(=O)[C@H](CC2CCCC2)CN(O)C=O)s1`, in [1], the peak level (Cmax) was 4560 ng/mL. Further, the results for the half-life in data set [2] and in [7] were 3.31 h and 2.68 h, respectively. The MIC is 0.0625 µg/mL (≈ 0.154 µM) in data set [3]; 0.5 µg/mL (≈ 1.23 µM) in [4]; 32 µg/mL (≈ 78.7 µM) in data set [6]; 16 µg/mL (≈ 39.4 µM) in data set [8]; 2 µg/mL (≈ 4.92 µM) in [10]; 0.25 µg/mL (≈ 0.615 µM) in [11]. Besides, the MIC was at most 0.06 µg/mL in data set [13]; at most 0.06 µg/mL in data set [14]; 16 µg/mL (≈ 39.4 µM) in [15]; 0.0312 µg/mL (≈ 0.0769 µM) in [17]; 2 µg/mL (≈ 4.92 µM) in data set [19]; 0.125 µg/mL (≈ 0.307 µM) in data set [20]. For the same molecule, the MIC in data set [21] is at most 0.06 µg/mL; in data set [23], 2 µg/mL (≈ 4.92 µM); in data set [24] it was 0.25 µg/mL (≈ 0.615 µM); in [25], 0.25 µg/mL (≈ 0.615 µM); in data set [27], 0.5 µg/mL (≈ 1.23 µM); in data set [29], 0.5 µg/mL (≈ 1.23 µM). Also, the MIC in data set [31] turned out to be 0.25 µg/mL (≈ 0.615 µM); in data set [32], 0.5 µg/mL (≈ 1.23 µM). Also, the values for the AUC(0-inf) in [5] and in data set [18] were 12300 ng·h/mL and 4700 ng·h/mL, respectively. In [9], this molecule displayed a bioavailability of 52.3%. The exposure AUC(0-t) in data set [12] was 4700 ng·h/mL; in data set [22], 12200 ng·h/mL. In addition, the figures for the mean residence time (MRT last) in data set [16] and in [26] were 1.24 h and 3.39 h, respectively. Besides, in data set [28], the Tmax came out at 0.625 h. The Vd in data set [30] was found to be 1.37 L/kg. This molecule also had an inhibition at 10 µM in data set [33] of 15.9%. Besides, in data set [34], the clearance is 18.6 mL/min/kg. Moreover, the inhibition at 1 µM in [35] amounted to 5.38%.

Consider `CCCC[C@H](CN(O)C=O)C(=O)N1C[C@@H](C)C[C@H]1C(=O)Nc1ccc(F)c[n+]1[O-]`, for which the MIC in [36] was found to be 0.03 µg/mL (≈ 0.0731 µM); in data set [17], 0.25 µg/mL (≈ 0.609 µM); in [37], 0.03 µg/mL (≈ 0.0731 µM); in [20] it was 0.25 µg/mL (≈ 0.609 µM); in data set [38] it was 4 µg/mL (≈ 9.75 µM); in data set [25], 0.25 µg/mL (≈ 0.609 µM). Further, the MIC in data set [39] is 0.0625 µg/mL (≈ 0.152 µM); in [40] it was 0.5 µg/mL (≈ 1.22 µM).

Consider `Cc1cnc(NC(=O)[C@@H]2C[C@H](F)CN2C(=O)[C@H](CC2CCCC2)CN(O)C=O)s1`, for which the MIC in [36] was 0.125 µg/mL (≈ 0.293 µM); in [17], 1 µg/mL (≈ 2.34 µM); in data set [37] it was 0.03 µg/mL (≈ 0.0703 µM); in data set [20], 0.5 µg/mL (≈ 1.17 µM); in [38] it was over 16 µg/mL; in data set [25], 0.5 µg/mL (≈ 1.17 µM). Besides, the MIC is 0.125 µg/mL (≈ 0.293 µM) in [39] and 1 µg/mL (≈ 2.34 µM) in data set [40].
